In paper PMC8313742 (Molecular Metabolism, 2021):
Values belong to the substance of their own block, whether it stands above or below them.

Key:
[1] = system: Zucker diabetic fatty (fa/fa; ZDF) rats; test: 8-week intervention study in ZDF rats; format: in vivo, rat; conditions: for tAUC, BW / tAUC, FI / Epididymal AT / Inguinal AT / Perirenal AT: n = 10, mean ± SEM; for Epididymal AT / Inguinal AT / Perirenal AT: study end; for HbA1c levels compared to vehicle / OGTT blood glucose iAUC compared to vehicle: KBP-066 […] q.d.; for HbA1c levels compared to vehicle: KBP-066A 1.5 and 3 nmol/kg q.3.d.; for vehicle-corrected reduction in HbA1c at the end of the study: dose not given; for OGTT blood glucose iAUC compared to vehicle: OGTT 1 g/kg after seven weeks, KBP-066A 0.75 and 3 nmol/kg q.3.d.
AMY3R cell line = format: binding, human; conditions: competition with […] 125I-sCT, AMY3R cells, triplicates
HFD Sprague Dawley rats = test: Chronic 4-week study in high-fat diet-fed Sprague Dawley rats; format: in vivo, rat; conditions: for tAUC, BW / tAUC, FI / Epididymal AT / Inguinal AT / Perirenal AT: 4 weeks, n = 6, mean ± SEM; for Epididymal AT / Inguinal AT / Perirenal AT: study end
In short: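 Male Sprague Dawley rats fed 60 kcal% fat diet from 5–6 weeks old for 20 weeks were randomized by body weight (n = 6). Dosing was s.c. saline or test compound q.3.d. for 4 weeks. Body weight and food intake were taken daily, and tAUC calculated. Terminal OGTT (2 g/kg, 4 mL/kg p.o.) was run after 14-h fast, 24 h post-dose, with glucose iAUC. Epididymal, perirenal and inguinal fat were weighed.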

[2] = system: obese male Sprague Dawley rats (HFD); test: Acute food intake and body weight after single s.c. injection; format: in vivo, rat; conditions: HFD SD rats; for body weight change after single injection: single s.c. 3 nmol/kg, 96-hour profile, n = 4
In short: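 Male Sprague Dawley rats on 60 kcal% fat diet from 5–6 weeks of age were used when obese (>500 g). They were allocated by body weight and given a single s.c. injection at time 0. Food intake and body weight were recorded daily for 96–144 h. tAUC (0–96 h) was calculated. n = 4–10 per group. One-way ANOVA with Tukey versus vehicle; mean ± SEM.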

[3] = system: obese male Sprague Dawley rats (HFD); test: Acute gastric emptying rate; format: in vivo, rat; conditions: plasma acetaminophen, n = 8
In short: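 Obese HFD-fed male Sprague Dawley rats were fasted overnight, then given s.c. test compound plus oral glucose bolus and acetaminophen at time 0. Tail-vein EDTA blood was taken at 0, 30, 60, 120 and 240 min. Plasma acetaminophen by ELISA served as gastric emptying estimate, expressed as % of vehicle. n = 8. One-way ANOVA/Tukey at 60 and 240 min; Kruskal–Wallis/Dunn at 30 and 120 min.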

[4] = molecular target: T1, Amylin 3 receptor (AMY3R; CHO K1 CALCR RAMP3) (Homo sapiens, UniProt O60896+P30988); test: PathHunter β-arrestin recruitment reporter assay, amylin receptor; format: cell-based; conditions: 10% FBS (Table S1)
T1 sequence (P30988 25-474): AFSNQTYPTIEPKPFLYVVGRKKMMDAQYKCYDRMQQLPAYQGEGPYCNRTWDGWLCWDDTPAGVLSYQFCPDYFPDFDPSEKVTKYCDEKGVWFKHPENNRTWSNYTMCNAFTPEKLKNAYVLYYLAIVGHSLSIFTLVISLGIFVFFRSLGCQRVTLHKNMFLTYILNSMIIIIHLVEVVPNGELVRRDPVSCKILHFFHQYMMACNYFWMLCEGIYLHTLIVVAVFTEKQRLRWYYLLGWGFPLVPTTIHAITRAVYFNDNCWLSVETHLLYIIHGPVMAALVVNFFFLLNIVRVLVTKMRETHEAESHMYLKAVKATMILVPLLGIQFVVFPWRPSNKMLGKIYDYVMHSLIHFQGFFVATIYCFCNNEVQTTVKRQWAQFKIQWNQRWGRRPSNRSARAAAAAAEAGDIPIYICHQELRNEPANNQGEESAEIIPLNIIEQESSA
T1 sequence (O60896 24-148 partner): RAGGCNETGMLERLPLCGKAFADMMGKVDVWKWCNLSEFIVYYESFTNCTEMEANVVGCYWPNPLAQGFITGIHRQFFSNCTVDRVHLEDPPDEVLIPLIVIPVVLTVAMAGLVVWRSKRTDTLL

[5] = 0.75 nmol/kg s.c. q.3.d., 8 weeks
[6] = single s.c. 36 nmol/kg, n = 6-10

change of IC50 in 2% HSA compared to 0.01% HSA (AMY3R cell line): 100 fold
Substance: Ac-CSNLSTCXLGKLSQDLHRLQTYPKTDVGANAP-NH2 [KBP-066A]
effect on fasting blood glucose levels ([1]; 0.75 nmol/kg q.3.d. (lowest dose), 8 weeks): minor | tAUC, BW [1, 5]: 6180 ± 67 g∗days^−1 | tAUC, FI [1, 5]: 3815 ± 135∗∗¤ g∗days^−1 | Epididymal AT [1, 5]: 3.7 ± 0.1 g | Inguinal AT [1, 5]: 4.8 ± 0.4 g | Perirenal AT [1, 5]: 6.0 ± 0.3 g | fasting blood glucose levels (tAUC) compared to KBP-066 q.d. ([1]; 3 nmol/kg q.3.d. (highest dose), 8 weeks): significantly improved | tAUC, BW ([1]; 3 nmol/kg s.c. q.3.d., 8 weeks): 6409 ± 122 g∗days^−1 | tAUC, FI ([1]; 3 nmol/kg s.c. q.3.d., 8 weeks): 2898 ± 61∗∗∗ g∗days^−1 | Epididymal AT ([1]; 3 nmol/kg s.c. q.3.d., 8 weeks): 4.7 ± 0.2 g | Inguinal AT ([1]; 3 nmol/kg s.c. q.3.d., 8 weeks): 6.3 ± 0.7 g | Perirenal AT ([1]; 3 nmol/kg s.c. q.3.d., 8 weeks): 6.7 ± 0.4 g | plasma insulin (tAUC) compared to KBP-066 q.d. ([1]; 8 weeks, 3 nmol/kg q.3.d.): significantly preserved plasma insulin at higher levels | HbA1c levels compared to vehicle ([1]; 8 weeks): significantly improved | vehicle-corrected reduction in HbA1c at the end of the study ([1]; 8 weeks): 46% | OGTT blood glucose iAUC compared to vehicle [1]: significantly reduced | tAUC, BW (HFD Sprague Dawley rats; 1 nmol/kg s.c. q.3.d.): 2584 ± 7∗∗∗ g∗days^−1 | tAUC, FI (HFD Sprague Dawley rats; 1 nmol/kg s.c. q.3.d.): 617 ± 10∗∗∗ g∗days^−1 | Epididymal AT (HFD Sprague Dawley rats; 1 nmol/kg s.c. q.3.d.): 4.4 ± 1.0 g | Inguinal AT (HFD Sprague Dawley rats; 1 nmol/kg s.c. q.3.d.): 2.8 ± 0.3 g | Perirenal AT (HFD Sprague Dawley rats; 1 nmol/kg s.c. q.3.d.): 3.5 ± 0.9 g | tAUC, BW (HFD Sprague Dawley rats; 2 nmol/kg s.c. q.3.d.): 2452 ± 6∗∗∗¤ g∗days^−1 | tAUC, FI (HFD Sprague Dawley rats; 2 nmol/kg s.c. q.3.d.): 518 ± 6∗∗∗¤¤¤ g∗days^−1 | Epididymal AT (HFD Sprague Dawley rats; 2 nmol/kg s.c. q.3.d.): 3.9 ± 1.1 g | Inguinal AT (HFD Sprague Dawley rats; 2 nmol/kg s.c. q.3.d.): 1.9 ± 0.5 g | Perirenal AT (HFD Sprague Dawley rats; 2 nmol/kg s.c. q.3.d.): 2.7 ± 0.7∗∗ g | tAUC, BW (HFD Sprague Dawley rats; 4 nmol/kg s.c. q.3.d.): 2458 ± 8∗∗∗ g∗days^−1 | tAUC, FI (HFD Sprague Dawley rats; 4 nmol/kg s.c. q.3.d.): 532 ± 10∗∗∗¤¤ g∗days^−1 | Epididymal AT (HFD Sprague Dawley rats; 4 nmol/kg s.c. q.3.d.): 4.2 ± 1.2 g | Inguinal AT (HFD Sprague Dawley rats; 4 nmol/kg s.c. q.3.d.): 2.9 ± 1.4 g | Perirenal AT (HFD Sprague Dawley rats; 4 nmol/kg s.c. q.3.d.): 2.8 ± 1.0∗∗ g | OGTT glucose iAUC compared to vehicle (HFD Sprague Dawley rats; OGTT after four weeks, KBP-066A 1, 2, 4 nmol/kg q.3.d.): not statistically significant compared to vehicle | effect on food intake and body weight ([2]; single s.c. 0.5 nmol/kg (lowest dose), n = 6-10): only had a minor effect on both parameters | body weight change after single injection [2]: still markedly reduced even 96 h post-injection | duration of effect on body weight [2, 6]: 144 h | duration of effect on food intake [2, 6]: 120 h

fold lower EC50 than KBP-066A for the AMYR [4]: eight-fold
Substance: Ac-CSNLSTCXLGRLSQDLHRLQTYPKTDVGANAP-NH2 [KBP-066]
HbA1c levels compared to vehicle ([1]; 8 weeks): significantly improved | vehicle-corrected reduction in HbA1c at the end of the study ([1]; 8 weeks): 31% | OGTT blood glucose iAUC compared to vehicle [1]: significantly reduced | gastric emptying rate at 30 min ([3]; […] s.c., overnight fasted rats): reduced the gastric emptying rate | gastric emptying rate at 60 and 120 min ([3]; both doses 0.75 and […] s.c.): significantly did so | change of IC50 in 2% HSA compared to 0.01% HSA (AMY3R cell line): not affected by the difference in HSA concentration | body weight change after single injection [2]: completely returned to the baseline after 72 h
